# Measurements from ChEMBL document CHEMBL2380219, “Physalin A induces apoptotic cell death and protective autophagy in HT1080 human fibrosarcoma cells” (J Nat Prod, 2013).
# Activity calls are given as the source filed them. The rule behind the calls is not given here.
# Columns and labels:
# HT-1080 [1] = test: Cytotoxicity against human HT1080 cells assessed as growth inhibition at 10 uM pretreated with z-DEVD-FMK for 1 hr prior to compound addition measured after 24 hrs by MTT assay; type: functional, cell-based
# Summary of the method: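 HT1080 seeded 0.8 × 10^4 cells/well. MTT 2 h at 37 °C, formazan in DMSO, A492 read. Inhibition % calculated against untreated and blank wells.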
# HT-1080 [2] = test: Induction of apoptosis in human HT1080 cells assessed as change in procaspase-9 expression level at 10 uM after 6 to 24 hrs by Western blotting analysis; type: functional, cell-based
# Summary of the method: (§1)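 HT1080 cells treated with 10 μM for 6, 12, 18 and 24 h. Adherent and floating cells lysed 60 min at 4 °C in Hepes pH 7.4/1% Triton X-100 buffer with phosphatase and protease inhibitors. Equal protein run on 12% SDS-PAGE, transferred to nitrocellulose, probed with specific antibodies, HRP/ECL detection. Band density normalized to β-actin; n = 3.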
# HT-1080 [3] = test: Induction of autophagy in human HT1080 cells assessed as increase in autophagolysosomes at 10 uM after 24 hrs by MDC staining-based fluorescence microscopic analysis (reference value: 2.65 +/- 0.12%); type: functional
# Summary of the method: (§2)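 HT1080 cells at 2 × 10^4 per well, cultured 24 h, then given 10 μM for 24 h. Stained with 0.05 mM MDC at 37 °C for 1 h. Autophagolysosomes viewed by fluorescence microscopy at 200×.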
# HT-1080 [4] = test: Induction of apoptosis in human HT1080 cells assessed as upregulation of FADD protein expression at 10 uM pretreated with rapamycin for 1 hr prior to compound addition measured after 24 hrs by Western blotting analysis; type: functional, cell-based
# Summary of the method: (§3)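 HT1080 cells pretreated 1 h with 1 mM 3MA or 1 nM rapamycin, then co-incubated with 10 μM for 24 h. Adherent and floating cells lysed in Hepes pH 7.4/Triton buffer. 12% SDS-PAGE, nitrocellulose, antibodies against Fas, FADD, caspase-8, caspase-3, PARP and ICAD, ECL detection. Densities normalized to β-actin; n = 3.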
# HT-1080 [5] = test: Induction of autophagy in human HT1080 cells assessed as autophagic vacuole formation at 10 uM pretreated with rapamycin for 1 hr prior to compound addition measured after 24 hrs by MDC staining-based FACS flow cytometric analysis; type: functional, cell-based
# Summary of the method: (§4)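 HT1080 cells seeded at 3 × 10^5 per flask and grown 24 h. Pretreated 1 h with 1 mM 3MA or 1 nM rapamycin, then 10 μM for 24 h. Collected cells stained with 0.05 mM MDC at 37 °C for 1 h. MDC-positive ratio measured by flow cytometry, n = 3, mean ± SD.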
# HT-1080 [6] = test: Induction of apoptosis in human HT1080 cells assessed as change in BCL2 expression at 10 uM after 6 to 24 hrs by Western blotting analysis; type: functional, cell-based; summary of the method: as §1
# HT-1080 [7] = test: Induction of apoptosis in human HT1080 cells expressing beclin 1 siRNA assessed as reversal of beclin 1 upregulation at 10 uM after 24 hrs by Western blotting analysis relative to control; type: functional, cell-based
# Summary of the method: (§5)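 Beclin 1 or nonspecific siRNA transfected into HT1080 cells (5 × 10^5 seeded a day earlier; transfection mixture for 7 h at 37 °C, then normal medium, 24 h before harvest). Cells then got 10 μM for 24 h. Adherent plus floating cells lysed in Hepes pH 7.4/Triton buffer at 4 °C for 60 min. Equal protein on 12% SDS-PAGE, nitrocellulose, ECL. Bands normalized to β-actin, n = 3.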
# HT-1080 [8] = test: Induction of apoptosis in human HT1080 cells assessed as increase in apoptotic ratio at 10 uM pretreated with rapamycin for 1 hr prior to compound addition measured after 24 hrs by propidium iodide staining-based FACS flow cytometric analysis; type: functional, cell-based
# HT-1080 [9] = test: Induction of apoptosis in human HT1080 cells expressing beclin 1 siRNA assessed as increase in FAS protein expression at 10 uM after 24 hrs by Western blotting analysis relative to control; type: functional, cell-based; summary of the method: as §5
# HT-1080 [10] = test: Induction of apoptosis in human HT1080 cells assessed as increase in procaspase-8 cleavage at 10 uM pretreated with 3MA for 1 hr prior to compound addition measured after 24 hrs by Western blotting analysis; type: functional, cell-based; summary of the method: as §3
# HL-60 = test: Cytotoxicity against human HL60 cells assessed as growth inhibition after 24 hrs by MTT assay; type: functional, cell-based
# Summary of the method: (§6)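 Seeded 0.8 × 10^4 cells/well, cultured 24 h, then exposed to 0, 10, 20, 40 or 80 μM for 24 h (DMSO <0.05%) in RPMI 1640 or MEM with 10% FBS. Adherent lines rinsed with PBS, given MTT 2 h at 37 °C. Suspension lines (U937, HL60) given MTT 2 h, then centrifuged. Formazan dissolved in DMSO, A492 read. Inhibition % = (control − sample)/(control − blank) × 100.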
# A-431 = test: Cytotoxicity against human A431 cells assessed as growth inhibition after 24 hrs by MTT assay; type: functional, cell-based; summary of the method: as §6
# HT-1080 [11] = test: Induction of autophagy in human HT1080 cells assessed as upregulation of beclin 1 at 10 uM pretreated with rapamycin for 1 hr prior to compound addition measured after 24 hrs by Western blotting analysis; type: functional, cell-based
# Summary of the method: (§7)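 HT1080 cells pretreated 1 h with 1 mM 3MA or 1 nM rapamycin, then 10 μM added for 24 h. Adherent and floating cells lysed in Hepes pH 7.4/Triton buffer. Equal protein on 12% SDS-PAGE and nitrocellulose, probed for beclin 1 and LC3, ECL detection. Normalized to β-actin, n = 3.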
# HCT-116 = test: Cytotoxicity against human HCT116 cells assessed as growth inhibition after 24 hrs by MTT assay; type: functional, cell-based; summary of the method: as §6
# HT-1080 [12] = test: Induction of autophagy in human HT1080 cells assessed as increase in autophagolysosomes at 10 uM by MDC staining-based fluorescence microscopic analysis; type: functional, cell-based; summary of the method: as §2
# HT-1080 [13] = test: Induction of apoptosis in human HT1080 cells expressing beclin 1 siRNA assessed as increase in procaspase-3 cleavage at 10 uM after 24 hrs by Western blotting analysis relative to control; type: functional, cell-based; summary of the method: as §5
# HT-1080 [14] = test: Cytotoxicity against human HT1080 cells assessed as growth inhibition at 1 to 100 uM by MTT assay; type: functional, cell-based; details: TDE = time-dependent effect
# HT-1080 [15] = test: Induction of autophagy in human HT1080 cells assessed as conversion from LC31to LC32 at 10 uM pretreated with rapamycin for 1 hr prior to compound addition measured after 24 hrs by Western blotting analysis; type: functional, cell-based; summary of the method: as §7
# HT-1080 [16] = test: Induction of apoptosis in human HT1080 cells assessed as procaspase-8 cleavage at 10 uM by Western blotting analysis; type: functional, cell-based; details: TDE = time-dependent effect
# HT-1080 [17] = test: Induction of autophagy in human HT1080 cells assessed as increase in autophagy ratio at 10 uM pretreated with rapamycin for 1 hr prior to compound addition measured after 24 hrs by MDC staining-based FACS flow cytometric analysis; type: functional, cell-based; summary of the method: as §4
# HT-1080 [18] = test: Induction of apoptosis in human HT1080 cells assessed as increase in FAS protein expression at 10 uM after 6 to 24 hrs by Western blotting analysis; type: functional, cell-based; summary of the method: as §1
smiles,measurement,setting,value
C=C1C(=O)O[C@@H]2C[C@@]1(C)[C@@H]1C(=O)[C@]3(O)O[C@]14[C@@]2(C)OC(=O)[C@@]4(O)CC[C@H]1[C@H]3[C@H](O)C=C2CC=CC(=O)[C@@]21C [PHYSALIN A],growth inhibition (GI),HT-1080 [1],Active
same,Activity,HT-1080 [2],inactive
same,Activity,HT-1080 [3],26.7%
same,Activity,HT-1080 [4],inactive
same,Activity,HT-1080 [5],Active
same,Activity,HT-1080 [6],inactive
same,Activity,HT-1080 [7],Active
same,Activity,HT-1080 [8],inactive
same,Activity,HT-1080 [9],Active
same,Activity,HT-1080 [10],Active
same,growth inhibition (GI),HL-60,Dose-dependent effect
same,growth inhibition (GI),A-431,Dose-dependent effect
same,Activity,HT-1080 [11],Active
same,growth inhibition (GI),HCT-116,Dose-dependent effect
same,Activity,HT-1080 [12],Active
same,Activity,HT-1080 [13],Active
same,growth inhibition (GI),HT-1080 [14],tde
same,Activity,HT-1080 [15],Active
same,Activity,HT-1080 [16],tde
same,Activity,HT-1080 [17],Active
same,Activity,HT-1080 [18],Active
